# From paper PMC6720533 (Biomolecules & Therapeutics, 2019)
# Columns and labels:
# PKA = PKA (Homo sapiens, UniProt P17612); experiment: Kinase activity screening; assay type: biochemical; details: FX-9 at 2.5 μM, ATP at Km (10 μM)
# How it was run: (§1)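 Radiometric substrate-phosphorylation screen covering a panel of 58 human kinases run by a contract service. […] Activity is given as a percentage of mean activity in positive control samples (100%). Values <30% were scored strong hits, 30–70% partial hits and >70% no hit.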
# eEF-2K = eEF-2K (Homo sapiens, UniProt O00418); experiment: Kinase activity screening; assay type: biochemical; details: FX-9 at 2.5 μM, ATP at Km (15 μM)
# How it was run: (§2)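 Radiometric kinase-panel screen of 58 human kinases, measuring substrate phosphorylation. […] Activity is given as % of the mean positive-control kinase activity (100%). Below 30% counts as a strong hit, 30–70% as a partial hit, and above 70% as no hit.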
# pSTAT3 = experiment: Western blot, SEM cells; assay type: cell-based, human; details: 2.5 μM or 5.0 μM, 48 h
# How it was run: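 SEM or RS4;11 cells took DMSO, 2.5 or 5.0 μM test compound for 48 h. Cells (1–5×10^6) were lysed in RIPA buffer with sonication, run on SDS gels, blotted to PVDF and imaged by near-infrared fluorescence. Bands were normalised to GAPDH, and the phospho/total protein ratio was set relative to DMSO control (=1).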
# CEM cells = experiment: Proliferation, viable cell count by trypan blue exclusion; assay type: cell-based, human; details: 72 h
# How it was run: (§3)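 Human B-ALL (SEM, RS4;11) and T-ALL (Jurkat, CEM) lines were grown with 10% heat-inactivated FBS and penicillin/streptomycin at 37°C, 5% CO2. Cells took test compound at 0.1–5.0 μM (methods: 0.5–5.0 μM) or DMSO for up to 72 h. Viable cells were counted by trypan blue exclusion and expressed relative to control (100%). IC50 came from three separate experiments, each in triplicate.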
# PI3 Kinase (p120g) = PI3 Kinase (p120g) (Homo sapiens, UniProt P48736); experiment: Kinase activity screening; assay type: biochemical; details: FX-9 at 2.5 μM, ATP at Km (100 μM)
# How it was run: as §1
# PKCθ = PKCθ (Homo sapiens, UniProt Q04759); experiment: Kinase activity screening; assay type: biochemical; details: FX-9 at 2.5 μM, ATP at Km (15 μM)
# How it was run: as §2
# MSK2 = MSK2 (Homo sapiens, UniProt O75676); experiment: Kinase activity screening; assay type: biochemical; details: FX-9 at 2.5 μM, ATP at Km (45 μM)
# How it was run: as §1
# c-RAF = c-RAF (Homo sapiens, UniProt P04049); experiment: Kinase activity screening; assay type: biochemical; details: FX-9 at 2.5 μM, ATP at Km (120 μM)
# How it was run: as §2
# EGFR = EGFR (Homo sapiens, UniProt P00533); experiment: Kinase activity screening; assay type: biochemical; details: FX-9 at 2.5 μM, ATP at Km (10 μM)
# EGFR, sequence (P00533 25-1210): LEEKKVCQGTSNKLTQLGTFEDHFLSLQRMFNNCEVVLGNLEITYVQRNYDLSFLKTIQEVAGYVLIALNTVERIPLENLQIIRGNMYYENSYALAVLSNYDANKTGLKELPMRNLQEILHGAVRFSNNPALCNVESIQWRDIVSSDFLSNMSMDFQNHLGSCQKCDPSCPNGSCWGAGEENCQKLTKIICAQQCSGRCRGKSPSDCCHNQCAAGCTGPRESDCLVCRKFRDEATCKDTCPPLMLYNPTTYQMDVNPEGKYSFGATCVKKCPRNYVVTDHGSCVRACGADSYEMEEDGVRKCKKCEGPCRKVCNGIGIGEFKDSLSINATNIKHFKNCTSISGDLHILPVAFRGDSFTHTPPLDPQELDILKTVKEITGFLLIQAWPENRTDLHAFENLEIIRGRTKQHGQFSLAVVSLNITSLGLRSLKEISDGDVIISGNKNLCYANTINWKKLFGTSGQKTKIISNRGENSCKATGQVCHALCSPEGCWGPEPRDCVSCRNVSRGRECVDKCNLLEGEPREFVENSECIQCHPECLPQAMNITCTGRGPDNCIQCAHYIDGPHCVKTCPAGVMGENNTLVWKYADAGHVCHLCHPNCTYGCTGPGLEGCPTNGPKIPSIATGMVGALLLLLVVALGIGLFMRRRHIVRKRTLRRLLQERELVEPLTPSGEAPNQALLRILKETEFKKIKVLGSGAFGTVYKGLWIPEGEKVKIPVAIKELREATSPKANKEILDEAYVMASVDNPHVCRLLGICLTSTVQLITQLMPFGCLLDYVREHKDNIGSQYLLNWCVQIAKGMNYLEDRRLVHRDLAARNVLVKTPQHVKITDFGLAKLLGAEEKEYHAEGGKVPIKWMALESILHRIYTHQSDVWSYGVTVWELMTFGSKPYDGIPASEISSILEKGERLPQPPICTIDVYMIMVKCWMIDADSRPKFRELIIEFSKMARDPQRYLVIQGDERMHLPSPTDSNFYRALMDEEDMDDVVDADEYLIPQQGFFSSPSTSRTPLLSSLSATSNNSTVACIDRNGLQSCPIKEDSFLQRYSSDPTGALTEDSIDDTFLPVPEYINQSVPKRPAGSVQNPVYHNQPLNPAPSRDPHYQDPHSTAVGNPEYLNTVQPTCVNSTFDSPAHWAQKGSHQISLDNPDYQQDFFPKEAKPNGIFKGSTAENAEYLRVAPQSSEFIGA
# How it was run: as §1
# SEM cells = experiment: Apoptosis, Annexin V FITC / propidium iodide flow cytometry; assay type: cell-based, human; details: 5 μM, 72 h, DMSO 7.4%
# SAPK2a = SAPK2a (Homo sapiens, UniProt Q16539); experiment: Kinase activity screening; assay type: biochemical; details: FX-9 at 2.5 μM, ATP at Km (90 μM)
# SAPK2a, sequence (Q16539 whole entry): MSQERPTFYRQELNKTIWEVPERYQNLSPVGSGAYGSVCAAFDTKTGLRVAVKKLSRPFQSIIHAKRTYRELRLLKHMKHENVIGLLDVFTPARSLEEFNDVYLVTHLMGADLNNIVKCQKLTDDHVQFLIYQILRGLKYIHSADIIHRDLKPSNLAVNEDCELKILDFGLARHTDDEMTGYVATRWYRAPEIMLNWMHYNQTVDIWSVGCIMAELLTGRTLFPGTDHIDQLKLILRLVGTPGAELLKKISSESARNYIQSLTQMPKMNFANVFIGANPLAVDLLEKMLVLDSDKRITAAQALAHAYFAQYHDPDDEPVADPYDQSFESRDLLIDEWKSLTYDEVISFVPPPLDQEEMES
# How it was run: as §2
# Jurkat cells [1] = experiment: Apoptosis, Annexin V FITC / propidium iodide flow cytometry; assay type: cell-based, human; details: 5 μM, 72 h, DMSO 18.7%
# PRAK = PRAK (Homo sapiens, UniProt Q8IW41); experiment: Kinase activity screening; assay type: biochemical; details: FX-9 at 2.5 μM, ATP at Km (15 μM)
# PRAK, sequence (Q8IW41 whole entry): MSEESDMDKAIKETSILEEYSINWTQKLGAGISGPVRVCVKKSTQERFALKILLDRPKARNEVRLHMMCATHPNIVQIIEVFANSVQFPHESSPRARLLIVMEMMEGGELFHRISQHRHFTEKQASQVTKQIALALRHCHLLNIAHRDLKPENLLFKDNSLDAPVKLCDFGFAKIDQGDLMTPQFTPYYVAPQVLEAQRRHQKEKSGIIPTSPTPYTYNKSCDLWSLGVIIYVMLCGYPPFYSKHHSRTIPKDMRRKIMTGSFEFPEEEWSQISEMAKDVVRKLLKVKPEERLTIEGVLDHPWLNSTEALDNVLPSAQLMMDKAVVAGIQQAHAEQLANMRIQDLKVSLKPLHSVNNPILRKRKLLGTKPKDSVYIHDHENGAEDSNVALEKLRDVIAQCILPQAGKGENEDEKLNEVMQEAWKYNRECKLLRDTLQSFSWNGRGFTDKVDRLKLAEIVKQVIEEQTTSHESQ
# How it was run: as §2
# MST1 = MST1 (Homo sapiens, UniProt Q13043); experiment: Kinase activity screening; assay type: biochemical; details: FX-9 at 2.5 μM, ATP at Km (90 μM)
# MST1, sequence (Q13043 whole entry): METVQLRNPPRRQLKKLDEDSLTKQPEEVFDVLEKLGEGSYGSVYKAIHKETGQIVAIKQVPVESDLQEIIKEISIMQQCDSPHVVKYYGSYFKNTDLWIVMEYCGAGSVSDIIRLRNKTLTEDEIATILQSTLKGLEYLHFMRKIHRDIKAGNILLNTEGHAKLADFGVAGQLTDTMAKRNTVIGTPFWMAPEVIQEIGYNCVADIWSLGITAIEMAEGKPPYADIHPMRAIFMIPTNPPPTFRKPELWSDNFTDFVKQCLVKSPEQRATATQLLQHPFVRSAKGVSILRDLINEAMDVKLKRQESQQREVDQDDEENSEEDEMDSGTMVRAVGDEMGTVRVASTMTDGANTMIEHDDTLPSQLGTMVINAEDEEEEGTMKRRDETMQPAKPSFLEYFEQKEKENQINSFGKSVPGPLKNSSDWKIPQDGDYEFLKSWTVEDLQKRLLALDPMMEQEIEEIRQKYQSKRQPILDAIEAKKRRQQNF
# How it was run: as §1
# SRPK1 = SRPK1 (Homo sapiens, UniProt Q96SB4); experiment: Kinase activity screening; assay type: biochemical; details: FX-9 at 2.5 μM, ATP at Km (10 μM)
# How it was run: as §2
# CDK6/cyclinD3 = CDK6/cyclinD3 (Homo sapiens, UniProt Q00534); experiment: Kinase activity screening; assay type: biochemical; details: FX-9 at 2.5 μM, ATP at Km (200 μM)
# CDK6/cyclinD3, sequence (Q00534 whole entry): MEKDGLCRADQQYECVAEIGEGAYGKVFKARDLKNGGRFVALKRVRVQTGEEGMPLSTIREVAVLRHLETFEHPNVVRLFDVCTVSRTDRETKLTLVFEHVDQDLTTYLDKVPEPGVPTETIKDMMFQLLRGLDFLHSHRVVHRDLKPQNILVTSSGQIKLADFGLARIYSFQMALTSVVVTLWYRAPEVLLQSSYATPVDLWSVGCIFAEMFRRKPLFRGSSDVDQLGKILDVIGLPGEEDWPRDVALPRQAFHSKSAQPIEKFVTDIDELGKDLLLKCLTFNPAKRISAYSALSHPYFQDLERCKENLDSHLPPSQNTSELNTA
# CDK6/cyclinD3, sequence (P30281 whole entry partner): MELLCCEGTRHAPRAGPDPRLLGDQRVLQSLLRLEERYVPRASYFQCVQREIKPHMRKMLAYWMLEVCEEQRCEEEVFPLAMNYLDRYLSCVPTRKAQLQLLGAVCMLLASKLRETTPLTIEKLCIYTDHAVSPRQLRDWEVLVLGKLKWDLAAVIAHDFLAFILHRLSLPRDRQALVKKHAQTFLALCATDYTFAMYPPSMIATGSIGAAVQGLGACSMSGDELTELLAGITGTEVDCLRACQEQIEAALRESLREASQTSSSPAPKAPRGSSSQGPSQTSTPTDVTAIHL
# How it was run: as §1
# CK1γ1 = CK1γ1 (Homo sapiens, UniProt Q9HCP0); experiment: Kinase activity screening; assay type: biochemical; details: FX-9 at 2.5 μM, ATP at Km (15 μM)
# CK1γ1, sequence (Q9HCP0 whole entry): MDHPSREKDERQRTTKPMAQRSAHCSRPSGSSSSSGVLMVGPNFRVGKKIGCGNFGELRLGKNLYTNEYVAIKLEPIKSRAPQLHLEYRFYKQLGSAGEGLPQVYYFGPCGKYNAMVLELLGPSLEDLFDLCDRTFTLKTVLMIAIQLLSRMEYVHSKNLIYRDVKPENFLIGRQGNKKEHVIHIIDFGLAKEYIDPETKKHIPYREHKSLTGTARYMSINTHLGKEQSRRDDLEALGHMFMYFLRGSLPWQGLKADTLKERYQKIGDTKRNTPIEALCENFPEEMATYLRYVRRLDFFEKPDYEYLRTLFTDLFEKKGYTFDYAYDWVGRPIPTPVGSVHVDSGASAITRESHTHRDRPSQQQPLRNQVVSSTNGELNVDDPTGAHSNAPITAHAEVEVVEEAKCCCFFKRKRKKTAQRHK
# How it was run: as §1
# p70S6K = p70S6K (Homo sapiens, UniProt P23443); experiment: Kinase activity screening; assay type: biochemical; details: FX-9 at 2.5 μM, ATP at Km (15 μM)
# p70S6K, sequence (P23443 whole entry): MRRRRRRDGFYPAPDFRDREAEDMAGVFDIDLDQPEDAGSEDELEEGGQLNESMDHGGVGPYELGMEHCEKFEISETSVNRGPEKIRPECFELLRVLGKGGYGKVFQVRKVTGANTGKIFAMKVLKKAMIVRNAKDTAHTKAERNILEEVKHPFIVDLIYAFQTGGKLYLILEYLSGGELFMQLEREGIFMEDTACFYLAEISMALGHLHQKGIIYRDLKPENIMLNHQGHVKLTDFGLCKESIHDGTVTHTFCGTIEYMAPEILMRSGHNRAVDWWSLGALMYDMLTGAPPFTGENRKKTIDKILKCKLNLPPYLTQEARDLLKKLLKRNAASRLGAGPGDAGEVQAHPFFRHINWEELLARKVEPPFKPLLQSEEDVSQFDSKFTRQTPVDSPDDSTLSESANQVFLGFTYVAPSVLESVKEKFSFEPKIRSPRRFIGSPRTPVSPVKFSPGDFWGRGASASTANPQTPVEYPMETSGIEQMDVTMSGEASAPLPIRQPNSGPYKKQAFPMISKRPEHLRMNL
# How it was run: as §2
# CaMKI = CaMKI (Homo sapiens, UniProt Q14012); experiment: Kinase activity screening; assay type: biochemical; details: FX-9 at 2.5 μM, ATP at Km (200 μM)
# How it was run: as §1
# RS4;11 cells = experiment: Proliferation, viable cell count by trypan blue exclusion; assay type: cell-based, human
# How it was run: as §3
# Jurkat cells [2] = experiment: as above; assay type: cell-based, human; details: 72 h
# How it was run: as §3
# CDK1/cyclinB = CDK1/cyclinB (Homo sapiens, UniProt P06493); experiment: Kinase activity screening; assay type: biochemical; details: FX-9 at 2.5 μM, ATP at Km (45 μM)
# CDK1/cyclinB, sequence (P06493 whole entry): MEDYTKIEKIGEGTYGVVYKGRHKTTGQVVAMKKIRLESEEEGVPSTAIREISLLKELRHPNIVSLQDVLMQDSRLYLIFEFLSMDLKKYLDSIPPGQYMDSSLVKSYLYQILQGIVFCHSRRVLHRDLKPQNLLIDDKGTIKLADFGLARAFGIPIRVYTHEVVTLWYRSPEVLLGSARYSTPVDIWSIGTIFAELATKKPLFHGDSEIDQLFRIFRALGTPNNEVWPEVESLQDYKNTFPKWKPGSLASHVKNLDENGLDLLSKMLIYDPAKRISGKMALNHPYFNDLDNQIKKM
# CDK1/cyclinB, sequence (P14635 whole entry, further chain): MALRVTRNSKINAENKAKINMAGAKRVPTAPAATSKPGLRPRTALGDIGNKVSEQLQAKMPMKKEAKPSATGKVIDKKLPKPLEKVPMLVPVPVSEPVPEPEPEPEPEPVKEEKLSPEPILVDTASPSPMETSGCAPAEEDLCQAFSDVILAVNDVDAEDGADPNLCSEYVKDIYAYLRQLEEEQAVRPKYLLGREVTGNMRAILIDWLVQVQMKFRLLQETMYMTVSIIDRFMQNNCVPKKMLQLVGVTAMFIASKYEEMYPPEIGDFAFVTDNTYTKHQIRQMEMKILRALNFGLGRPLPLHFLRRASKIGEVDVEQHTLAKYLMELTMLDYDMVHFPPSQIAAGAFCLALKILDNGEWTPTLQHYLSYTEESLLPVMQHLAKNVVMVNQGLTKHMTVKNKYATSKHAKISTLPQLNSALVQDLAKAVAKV
# How it was run: as §1
structure (smiles),measurement,setting,value
"Cc1ccc(-c2cc3ccccc3c(N)n2)cc1 [FX-9, 3-(p-Tolyl)isoquinolin-1-amine]",Kinase activity (% control),PKA,92 % control
same,Kinase activity (% control),eEF-2K,86 % control
same,pSTAT3 level (western blot),pSTAT3,reduced
same,Proliferation compared to control cells (100%),"CEM cells; CEM, 2.5 μM",24.1%
same,IC50,"CEM cells; Homo sapiens, CCRF-CEM, read-out: IC50 based on proliferation",1940 ± 30 nM
same,Kinase activity (% control),PI3 Kinase (p120g),98 % control
same,Kinase activity (% control),PKCθ,96 % control
same,Kinase activity (% control),MSK2,89 % control
same,Kinase activity (% control),c-RAF,92 % control
same,Kinase activity (% control),EGFR,101 % control
same,Apoptosis (total of early apoptotic and late apoptotic and necrotic cells),SEM cells,75.9%
same,Kinase activity (% control),SAPK2a,98 % control
same,Apoptosis (total of early apoptotic and late apoptotic and necrotic cells),Jurkat cells [1],48.7%
same,Kinase activity (% control),PRAK,79 % control
same,Kinase activity (% control),MST1,87 % control
same,Kinase activity (% control),SRPK1,94 % control
same,Kinase activity (% control),CDK6/cyclinD3,103 % control
same,Kinase activity (% control),CK1γ1,98 % control
same,Kinase activity (% control),p70S6K,85 % control
same,Kinase activity (% control),CaMKI,100 % control
same,IC50,"RS4;11 cells; Homo sapiens, RS4-11, 72 h, read-out: IC50 based on proliferation",540 ± 20 nM
same,Proliferation compared to control cells (=100%),"RS4;11 cells; RS4;11, 0.5 μM, 72 h",60.0%
same,Proliferation compared to control cells (100%),Jurkat cells [2]; 2.5 μM,16.3%
same,IC50,"Jurkat cells [2]; Homo sapiens, read-out: IC50 based on proliferation",1670 ± 30 nM
same,Kinase activity (% control),CDK1/cyclinB,97 % control
